Compounds with a hit are over-represented: about 2.3% of the library has one in this group of screens.
TRPC4 PAM – positive allosteric modulators of TRPC4, primary screen, cell-based, mouse TRPC4beta, HEK293 mu-opioid, Fluo-4 calcium; Short transient receptor potential channel 4 (Mus musculus), Q9QUQ5; B-score at 10 µM; DAMGO EC20, Fluo-4 Ca2+ flux; hits give high values; 0.42% of 310,000 active;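 active = B-score of calcium response area above 5 SD of library B-scores, with initial fluorescence ratio within 5 SD of library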;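 note: B-score of integrated fluorescence ratio over time as area under calcium response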
TRPC4 act – activators of mouse TRPC4 channel, primary screen, Fluo4 calcium, HEK293 TRPC4beta/mu-opioid cells. B-score at 10 µM. AID 2237, 2010. Short transient receptor potential channel 4 (Mus musculus), Q9QUQ5. Fluo4 calcium fluorescence; hits give high values. 0.49% of 310,000 active;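 active = B-score above 5 SD of library B-scores, and initial fluorescence ratio not above library mean plus 5 SD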;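 note: positive B-score marks a calcium rise read as TRPC4 activation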
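Assay system: HEK293 cells stably co-expressing mouse TRPC4beta and mu-opioid receptor / Timing: Fluo4 dye loading 45 min at room temperature, 110 s recording / Signal: Fluo4 calcium-sensitive dye fluorescence, kinetic, 1 Hz baseline / Read-out: integrated baseline-normalised fluorescence ratio, converted to per-well B score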
TRPC4 block – inhibitors of mouse TRPC4 channel, primary screen, Fluo4 calcium, HEK293 TRPC4beta/mu-opioid cells. Short transient receptor potential channel 4 (Mus musculus), Q9QUQ5. DAMGO-evoked Fluo4 calcium flux; hits give low values. B-score at 10 µM. 0.39% of 300,000 active;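 active = B-score over 3 SD under the library average, no early fluorescence shift, positive overall ratio signal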
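test system = HEK293 cells with stable TRPC4beta plus mu-opioid receptor expression | detection = Fluo4 Ca2+ flux fluorescence | read-out = integrated fluorescence ratio relative to baseline, converted to per-well B score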
TRPC6 activator – mouse TRPC6 channel activators, primary screen, cell-based, HEK293, membrane potential dye. Short transient receptor potential channel 6 (Mus musculus), Q61143. HEK293-TRPC6 membrane potential dye fluorescence; hits give high values. B-score at 10 µM. 0.13% of 310,000 active. AID 2550, 2010;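 active = B-score of the integrated fluorescence ratio above library mean plus 3 SD, and starting fluorescence ratio within library mean plus 5 SD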;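 note: higher score means more depolarization so channel activation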
TRPC6 inh – mouse TRPC6 channel inhibitors, primary screen, cell-based, HEK293, membrane potential dye; Short transient receptor potential channel 6 (Mus musculus), Q61143; ACh-evoked depolarization; hits give low values; B-score at 10 µM; 1.1% of 310,000 active; AID 2553, 2010;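 active = B-score under library mean minus 3 SD, initial fluorescence not abnormally high, positive integrated signal ratio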;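 note: B-score derived from integrated fluorescence ratio over the kinetic read; more negative B-score means stronger inhibition of depolarization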
TRPC4 sel inh 2 – mouse TRPC4 off-target activity of TRPC6 inhibitors, second screen | inhibition, % at 10 µM | 42% of 920 active | AID 2776 | HEK293 TRPC4/MOR, membrane potential dye fluorescence; channel activated by saturating DAMGO dose | shares compounds with TRPC6 inh;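 active = compounds whose fluorescence signal differed from control wells by over 3 SD, either direction, in both duplicate plates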
TRPC4 spec – mouse TRPC4 modulation by TRPC6 hits, confirmation, selectivity assay for TRPC6 inhibitor project, cell-based, HEK293 TRPC4/mu-opioid, membrane potential dye; shares compounds with TRPC6 inh; membrane potential fluorescence; activity change, negative = inhibition, % at 10 µM; 61% of 920 active; AID 2777, 2010;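 active = rise or fall in signal beyond 3 SD of buffer-only wells in both replicate plates, either sign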;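 note: integrated kinetic ratio of fluorescence range over baseline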
HEK293 MPD ctr 2-1 – nonspecific membrane potential effects, parental HEK293, confirmation, counter-screen for TRPC6 inhibitor project, cell-based, second counter screen. shares compounds with TRPC6 inh. parental HEK293 membrane potential dye fluorescence; maximal acetylcholine challenge after compound addition. signal change vs control, % at 10 µM. 31% of 920 active. AID 2779, 2010;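 active = membrane potential signal moving either way by over 3 SD of the maximum-effect control, in both duplicate plates, meaning non-specific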
HEK293 MPD ctr-1 – membrane potential modulation in parental HEK293, confirmation, counter-screen for TRPC6 inhibitor project, cell-based; shares compounds with TRPC6 inh; parental HEK293 membrane potential dye fluorescence; membrane potential signal change, % at 10 µM; 60% of 920 active;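 active = membrane potential signal shifting up or down by more than 3 SD of buffer-only wells, on both duplicate plates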
HEK293 MPD ctr-2 – parental HEK293 membrane potential modulation, confirmation, counter-screen for TRPC6 modulator project, cell-based; shares compounds with TRPC6 inh; 51% of 2,400 active; AID 488924, 2010; membrane potential dye fluorescence; membrane potential signal change, % at 10 µM;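 active = membrane potential signal moves up or down beyond 5 SD from buffer-only wells, on both duplicate plates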
HEK293 MPD ctr 2-2 – second counter-screen for TRPC6 modulators: effect in parental HEK293 cells | shares compounds with TRPC6 inh | membrane potential dye fluorescence; after compound, maximal acetylcholine stimulation | inhibition, % at 10 µM | 14% of 2,400 active;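 active = membrane potential signal drops by more than 5 SD from the mean control signal, in both duplicate plates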;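 note: plate controls were acetylcholine ECmax control wells for no effect and buffer only wells for full effect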
TRPC4 ctr mod – TRPC4 modulation by TRPC6 hit compounds, confirmation, selectivity assay for TRPC6 modulator project, cell-based, HEK293 TRPC4/mu-opioid, membrane potential dye, mouse | 69% of 2,400 active | shares compounds with TRPC6 inh | percent change from control (negative = decrease, positive = increase), % at 10 µM | membrane potential fluorescence;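 active = membrane potential signal moved up or down beyond 5 SD of buffer control wells, in both duplicate plates, actives on both sides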;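 note: plate controls were assay buffer wells for no effect and DAMGO maximal-effect wells for full effect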
TRPC4/MOR inh 2 – second selectivity test of TRPC6 modulators against mouse TRPC4. HEK293 TRPC4/mu-opioid, membrane potential dye fluorescence; stimulated with maximal-effect DAMGO. AID 488928. 55% of 2,400 active. shares compounds with TRPC6 inh. inhibition, % at 10 µM;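 active = drop in membrane potential signal beyond 5 SD of the control wells in both duplicate plates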;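 note: TRPC4 counter screen for TRPC6 hits run under conditions tuned for TRPC6 not TRPC4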
TRPC6 block conf – mouse TRPC6 channel inhibitors, confirmation, HEK293 cells, membrane potential dye, duplicate. shares compounds with TRPC6 inh. ACh-evoked depolarization. inhibition, % at 10 µM. 43% of 3,300 active. AID 488960, 2010;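 active = fluorescence ratio falls more than 5 SD below the full-stimulation control mean, in both duplicate runs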;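 note: integrated fluorescence ratio of peak minus minimum over baseline after agonist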
TRPC6 act conf – mouse TRPC6 channel activators, confirmation, HEK293 cells, membrane potential dye, duplicate; 11% of 2,800 active; HEK293-TRPC6 membrane potential dye fluorescence, FDSS; activation, % at 10 µM; shares compounds with TRPC6 inh;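 active = ratio signal rise beyond 5 SD above unstimulated control wells' mean, seen in both duplicate runs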;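 note: plate controls were buffer EC0 wells for no effect and acetylcholine ECmax response for full effect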
Starred values were filed as active, the others as inactive; i = inactive; x = no result shown; ! = not confirmed by another sample.

SMILES	TRPC4 PAM	TRPC4 act	TRPC4 block	TRPC6 activator	TRPC6 inh	HEK293 MPD ctr-2	HEK293 MPD ctr 2-2	TRPC4 ctr mod	TRPC4/MOR inh 2	TRPC6 block conf	TRPC6 act conf	others
Cc1nnc2sc(-c3cccc(NC(=O)c4cccnc4)c3)nn12	i	i	i	i	-6.5*	-148%*	i	-28%*	i	i	i
O=C(Nc1ccc2c(c1)OCO2)N1CCN(c2ncccn2)CC1	i	i	i	i	i	x	x	x	x	x	x
O=C(NCCc1ccccc1Cl)c1ccc2nc3ccccc3c(=O)n2c1	i	i	i	i	i	x	x	x	x	x	x
COc1ccc(C(=O)CSc2cc(C)[nH]c(=O)n2)cc1	i	i	i	i	i	x	x	x	x	x	x
CCCCNC(=S)Nc1ccc2nc3n(c(=O)c2c1)CCCCC3	i	i	i	i	i	x	x	x	x	x	x
CCCCOc1ccc(N(CC(=O)NC2CCCCC2)C(=O)CCC(=O)Nc2ccccn2)cc1	i	i	i	i	i	x	x	x	x	x	x
O=C(c1cccc(S(=O)(=O)Nc2ccccc2F)c1)N1CCN(c2ccccc2F)CC1	i	i	i	i	-6.5*	i	i	i	i	64%*	x
Cc1cc(NCc2ccccn2)nc2ccccc12	i	i	i	i	-8.9*	x	x	x	x	95%*	i	TRPC4 sel inh 2=49%*;TRPC4 spec=-20%*;HEK293 MPD ctr 2-1=i;HEK293 MPD ctr-1=-292%*
c1cc2c3c(cccc3c1)C(N1CCOCC1)=N2	i	i	i	i	-6.8*	-198%*	i	-129%*	84%*	52%*	i
COc1ccc(C(=O)N/C(=C\c2cn(C)c3ccccc23)C(=O)OCCN(C)C)cc1	i	i	i	i	-6.1*	i	i	i	53%*	45%*	i
O=C(Nc1ccncc1)Nc1ccncc1	i	i	i	i	-7.5*	-310%*	70%*	-50%*	38%*	i	i
COc1cc(Nc2c3c(nc4ccccc24)CCCC3)cc(OC)c1OC	i	i	i	i	-6.1*	-96%*	i	-20%*	38%*	i	i
Cc1ccc(S(=O)(=O)NC(=O)NC(=O)N(C)S(=O)(=O)c2ccc(C)cc2)cc1	i	i	i	i	i	x	x	x	x	x	x
O=[N+]([O-])c1ccc(CN2CCOCCOCCN(Cc3ccc([N+](=O)[O-])cc3)CCOCC2)cc1	i	i	i	i	-5.5*	i	i	-12%*	74%*	46%*	i
Cc1c(C)n(CCc2ccccc2)c2ncnc(NCCCN(C)C)c12	i	i	i	i	-6.3*	-70%*	i	-22%*	58%*	58%*	i
Cc1ccc(N/C(N)=N/c2nc(C)cc(N3CCCCC3)n2)c(C)c1	i	i	i	i	-8.9*	339%*	i	74%*	66%*	82%*	x
O=C(COc1ccccc1)NC1CCCN(Cc2ccccc2F)C1 (stereo not drawn)	i	i	i	i	i	x	x	x	x	x	x
COc1cnc(-c2ccccn2)nc1Oc1cccc(Cl)c1	i	i	i	i	-5.5*	i	i	i	i	i	i
O=C(COc1cccc2c1CCNC2=O)Nc1ccc(F)cc1	i	i	i	i	i	x	x	x	x	x	x
NCCCC(=O)N1c2ccccc2Sc2ccccc21	i	i	i	i	-6.9*	x	x	x	x	i	i	TRPC4 sel inh 2=i;TRPC4 spec=i;HEK293 MPD ctr 2-1=i;HEK293 MPD ctr-1=i
CCC(=O)N1CCN(c2ccccc2NC(=O)c2cccs2)CC1	i	i	i	i	i	x	x	x	x	x	x
COc1ccc(N2CCN(C(=O)C(=O)c3c(C)[nH]c4ccccc34)CC2)cc1	i	i	i	i	i	x	x	x	x	x	x
CC1=C(C(=O)Nc2cccc(C(=O)NC3CCCCC3C)c2)SCCO1 (stereo not drawn)	i	i	i	i	i	x	x	x	x	x	x
Cc1ccccc1-c1nc(-c2ccc(NC(=O)c3cccs3)cc2)no1	i	i	i	i	-7.1*	x	x	x	x	i	i	TRPC4 sel inh 2=i;TRPC4 spec=i;HEK293 MPD ctr 2-1=i;HEK293 MPD ctr-1=i
C=CCn1c(OCc2ccccc2)n[nH]c1=S	i	i	i	i	i	x	x	x	x	x	x
